Assay results from ChEMBL document CHEMBL4049453, “Discovery of Mixed Pharmacology Melanocortin-3 Agonists and Melanocortin-4 Receptor Tetrapeptide Antagonist Compounds (TACOs) Based on the Sequence Ac-Xaa1-Arg-(pI)DPhe-Xaa4-NH2” (J Med Chem, 2017).
The source made the active and inactive calls. The calls are words filed in the database; no cut-off is given here. Non-standard residues stand in square brackets, D forms with d. Residues, ends and D or L forms follow the SMILES beside them. Bip = N[C@@H](Cc1ccc(-c2ccccc2)cc1)C(=O)O; dPhe(4-I) = N[C@H](Cc1ccc(I)cc1)C(=O)O; 2Nal = N[C@@H](Cc1ccc2ccccc2c1)C(=O)O

How the values were obtained:
Melanocortin receptor 4 [1] = target: T1, Melanocortin receptor 4 (Mus musculus, UniProt P56450); assay: Agonist activity at mouse MC4R expressed in HEK293 cells assessed as induction of cAMP accumulation after 2 hrs by alpha screen assay; format: cell-based
T1 sequence (P56450 whole entry): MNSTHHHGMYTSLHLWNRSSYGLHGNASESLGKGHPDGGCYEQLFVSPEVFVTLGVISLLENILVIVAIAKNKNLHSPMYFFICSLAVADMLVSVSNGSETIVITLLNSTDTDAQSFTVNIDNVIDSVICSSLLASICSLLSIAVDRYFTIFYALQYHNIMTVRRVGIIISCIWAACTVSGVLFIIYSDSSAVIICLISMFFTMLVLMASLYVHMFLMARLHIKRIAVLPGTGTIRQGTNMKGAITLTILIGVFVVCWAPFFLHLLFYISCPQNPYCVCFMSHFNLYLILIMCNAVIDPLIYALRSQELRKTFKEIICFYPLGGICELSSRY

Melanocortin receptor 4 [2] = target: T1, Melanocortin receptor 4; assay: Agonist activity at mouse MC4R expressed in HEK293 cells assessed as induction of cAMP accumulation up to 100 uM after 2 hrs by alpha screen assay relative to NDP-MSH; format: cell-based; conditions: read-out: Activity
[3] = target: Melanocortin receptor 3 (Mus musculus) (UniProt P33033); assay: Agonist activity at mouse MC3R expressed in HEK293 cells assessed as induction of cAMP accumulation at 100 uM after 2 hrs by alpha screen assay relative to NDP-MSH; format: functional, cell-based
Chain of Melanocortin receptor 3 (Mus musculus) (P33033 whole entry): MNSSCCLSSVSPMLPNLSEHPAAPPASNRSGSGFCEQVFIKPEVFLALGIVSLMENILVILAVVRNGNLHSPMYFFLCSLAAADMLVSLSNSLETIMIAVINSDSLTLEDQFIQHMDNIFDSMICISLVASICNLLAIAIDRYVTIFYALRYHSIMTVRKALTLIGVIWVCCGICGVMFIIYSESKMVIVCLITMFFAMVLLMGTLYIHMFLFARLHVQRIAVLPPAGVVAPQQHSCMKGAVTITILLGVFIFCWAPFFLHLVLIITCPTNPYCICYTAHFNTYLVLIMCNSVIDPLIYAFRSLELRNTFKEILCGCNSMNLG
Procedure, shortened: (§1)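 HEK293 stably expressing mouse MC1R/MC3R/MC4R/MC5R (pCDNA3). Cells in stimulation buffer (HBSS, 0.5 mM IBMX, 5 mM HEPES, 0.1% BSA, pH 7.4) at 1000 cells/μL with anti-cAMP acceptor beads. Ligand given 10−4 to 10−10 M (or 10−6 to 10−12 M) for 2 h at RT in the dark, then donor beads/biotin-cAMP lysis mix for 2 h. AlphaScreen cAMP read-out, normalized to 10−6 M NDP-MSH as 100%.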

Melanocortin receptor 4 [4] = target: T1, Melanocortin receptor 4; assay: Agonist activity at mouse MC4R expressed in HEK293 cells assessed as induction of cAMP accumulation at 100 uM after 2 hrs by alpha screen assay relative to NDP-MSH; format: cell-based; procedure, shortened: as §1
[5] = target: Melanocortin receptor 3 (Mus musculus) (UniProt P33033); assay: Antagonist activity at mouse MC3R expressed in HEK293 cells assessed as inhibition of NDP-MSH induced-cAMP accumulation up to 10 uM after 2 hrs by alpha screen assay; format: functional, cell-based
Procedure, shortened: (§2)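 mouse MC3R or MC4R in stably transfected HEK293 cells, AlphaScreen cAMP assay (IBMX stimulation buffer, 2 h RT incubation, then 2 h with donor-bead lysis mix). […] Run in triplicate.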

[6] = target: Melanocortin receptor 4 (Mus musculus) (UniProt P56450); assay: Antagonist activity at mouse MC4R expressed in HEK293 cells assessed as inhibition of NDP-MSH induced-cAMP accumulation up to 10 uM after 2 hrs by alpha screen assay; format: functional, cell-based; procedure, shortened: as §2
Chain of Melanocortin receptor 4 (Mus musculus) (P56450 whole entry): as the sequence (P56450 whole entry) above

[7] = target: Melanocortin receptor 5 (Mus musculus) (UniProt P41149); assay: Agonist activity at mouse MC5R expressed in HEK293 cells assessed as induction of cAMP accumulation at 100 uM after 2 hrs by alpha screen assay relative to NDP-MSH; format: functional, cell-based; procedure, shortened: as §1
Chain of Melanocortin receptor 5 (Mus musculus) (P41149 whole entry): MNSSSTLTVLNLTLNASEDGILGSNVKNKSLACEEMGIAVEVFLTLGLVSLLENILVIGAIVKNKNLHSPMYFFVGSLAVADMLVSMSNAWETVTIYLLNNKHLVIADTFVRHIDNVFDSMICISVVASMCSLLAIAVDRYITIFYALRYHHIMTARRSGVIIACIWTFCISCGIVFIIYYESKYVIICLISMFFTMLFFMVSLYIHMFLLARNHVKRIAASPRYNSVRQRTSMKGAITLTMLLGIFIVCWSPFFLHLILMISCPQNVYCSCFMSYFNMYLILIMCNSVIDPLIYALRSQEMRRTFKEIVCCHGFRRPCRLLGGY

[8] = target: Melanocyte-stimulating hormone receptor (Mus musculus) (UniProt Q01727); assay: Agonist activity at mouse MC1R expressed in HEK293 cells assessed as induction of cAMP accumulation at 100 uM after 2 hrs by alpha screen assay relative to NDP-MSH; format: functional, cell-based; procedure, shortened: as §1
Chain of Melanocyte-stimulating hormone receptor (Mus musculus) (Q01727 whole entry, looked up): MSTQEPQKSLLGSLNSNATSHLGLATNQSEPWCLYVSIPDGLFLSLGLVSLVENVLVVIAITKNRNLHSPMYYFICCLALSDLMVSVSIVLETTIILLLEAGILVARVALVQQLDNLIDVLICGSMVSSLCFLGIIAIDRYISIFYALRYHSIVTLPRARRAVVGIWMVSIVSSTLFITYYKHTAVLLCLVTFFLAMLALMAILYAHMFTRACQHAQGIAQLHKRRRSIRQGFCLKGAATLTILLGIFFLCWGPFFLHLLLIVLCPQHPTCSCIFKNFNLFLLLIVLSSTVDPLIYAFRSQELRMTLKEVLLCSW

[9] = target: Melanocortin receptor 3 (Homo sapiens) (UniProt P41968); assay: Binding affinity to human MC3R expressed in CHO cells assessed by radioligand displacement
Chain of Melanocortin receptor 3 (Homo sapiens) (P41968 whole entry): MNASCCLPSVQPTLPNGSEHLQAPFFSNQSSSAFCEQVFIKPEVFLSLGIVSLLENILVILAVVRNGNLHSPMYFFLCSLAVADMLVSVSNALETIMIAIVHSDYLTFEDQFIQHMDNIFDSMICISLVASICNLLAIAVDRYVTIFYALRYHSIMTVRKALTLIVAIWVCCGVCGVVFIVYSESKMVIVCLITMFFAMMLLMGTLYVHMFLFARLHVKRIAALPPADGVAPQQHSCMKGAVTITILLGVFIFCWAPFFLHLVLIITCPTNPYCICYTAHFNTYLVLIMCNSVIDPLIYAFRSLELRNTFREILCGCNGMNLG

Melanocortin receptor 4 [10] = target: T2, Melanocortin receptor 4 (Homo sapiens, UniProt P32245); assay: Antagonist activity at human MC4R expressed in CHO cells assessed as inhibition of aplha MSH-induced cAMP activation after 45 mins; format: functional, cell-based
T2 sequence (P32245 whole entry): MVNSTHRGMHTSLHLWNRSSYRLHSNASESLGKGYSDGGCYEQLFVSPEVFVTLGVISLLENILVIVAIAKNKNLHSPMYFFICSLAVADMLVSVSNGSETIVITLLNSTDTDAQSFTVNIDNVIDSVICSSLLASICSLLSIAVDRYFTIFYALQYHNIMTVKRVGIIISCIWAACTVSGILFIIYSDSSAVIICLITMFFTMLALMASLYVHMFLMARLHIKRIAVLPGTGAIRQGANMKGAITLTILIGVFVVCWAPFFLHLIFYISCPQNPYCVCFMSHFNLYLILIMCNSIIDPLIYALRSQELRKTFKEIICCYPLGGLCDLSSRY

Melanocortin receptor 4 [11] = target: T2, Melanocortin receptor 4; assay: Agonist activity at human MC4R expressed in CHO cells assessed as induction of cAMP activation after 45 mins; format: cell-based; conditions: 0.75 h
Melanocortin receptor 4 [12] = target: T2, Melanocortin receptor 4; assay: Agonist activity at human MC4R expressed in CHO cells assessed as induction of cAMP activation after 45 mins relative to alpha MSH; format: cell-based; conditions: 0.75 h
[13] = target: Melanocyte-stimulating hormone receptor (Mus musculus) (UniProt Q01727); assay: Agonist activity at mouse MC1R expressed in HEK293 cells assessed as induction of cAMP accumulation up to 100 uM after 2 hrs by alpha screen assay relative to NDP-MSH; format: functional, cell-based; procedure, shortened: as §1
[14] = target: Melanocortin receptor 3 (Mus musculus) (UniProt P33033); assay: Agonist activity at mouse MC3R expressed in HEK293 cells assessed as induction of cAMP accumulation up to 100 uM after 2 hrs by alpha screen assay relative to NDP-MSH; format: functional, cell-based; procedure, shortened: as §1
[15] = target: Melanocortin receptor 5 (Mus musculus) (UniProt P41149); assay: Agonist activity at mouse MC5R expressed in HEK293 cells assessed as induction of cAMP accumulation up to 100 uM after 2 hrs by alpha screen assay relative to NDP-MSH; format: functional, cell-based; procedure, shortened: as §1

**Q.** With `CC(=O)N[C@@H](CCCNC(=N)N)C(=O)N[C@@H](CCCNC(=N)N)C(=O)N[C@H](Cc1ccc(I)cc1)C(=O)N[C@H](Cc1ccc2ccccc2c1)C(N)=O` as the compound, how does the EC50 (Melanocortin receptor 4 [1]) read?
**A.** The EC50 was > 100000 nM.

**Q.** And the Emax (Melanocortin receptor 4 [2])?
**A.** Its Emax is < 20%.

**Q.** `CC(=O)N[C@@H](Cc1csc2ccccc12)C(=O)N[C@@H](CCCNC(=N)N)C(=O)N[C@H](Cc1ccc(I)cc1)C(=O)N[C@H](Cc1ccc2ccccc2c1)C(N)=O` was tested. Which Activity [3] did it give?
**A.** The Activity was 34%.

**Q.** What about the Activity (Melanocortin receptor 4 [4]) of the same compound?
**A.** Its Activity is 38%.

**Q.** What about the inhibition [5] of the same compound?
**A.** The inhibition was “inactive”.

**Q.** And the inhibition [6]?
**A.** Its inhibition is “inactive”.

**Q.** And the Activity [7]?
**A.** The Activity was 41%.

**Q.** What about the Activity [8] of the same compound?
**A.** The Activity was 36%.

**Q.** For `N=C(N)NCCC[C@H](NC(=O)[C@@H](Cc1ccc(I)cc1)NC(=O)[C@@H]1Cc2ccccc2CN1)C(=O)N[C@@H](Cc1c[nH]c2ccccc12)C(N)=O`, which IC50 [9] is on record?
**A.** The IC50 was 75 nM.

**Q.** What about the Ki (Melanocortin receptor 4 [10]) of the same compound?
**A.** Its Ki is 0.79 nM.

**Q.** And the Kb (Melanocortin receptor 4 [10]; read-out: pA2 (converted))?
**A.** Its Kb is 0.794 nM.

**Q.** What about the Activity (Melanocortin receptor 4 [11]) of the same compound?
**A.** Its Activity is 0.3 nM.

**Q.** What about the Emax (Melanocortin receptor 4 [12]) of the same compound?
**A.** Its Emax is > 35%.

**Q.** For `CC(=O)N[C@@H](Cc1ccc2ccccc2c1)C(=O)N[C@@H](CCCNC(=N)N)C(=O)N[C@H](Cc1ccc(I)cc1)C(=O)N[C@@H](Cc1ccc2ccccc2c1)C(N)=O` (Ac-[2Nal]R[dPhe(4-I)][2Nal]-NH2), which Activity [3] is on record?
**A.** Its Activity is 39%.

**Q.** And the inhibition [5]?
**A.** Its inhibition is “inactive”.

**Q.** What about the Emax (Melanocortin receptor 4 [2]) of the same compound?
**A.** Its Emax is < 20%.

**Q.** And the inhibition [6]?
**A.** Its inhibition is “inactive”.

**Q.** How did the Activity [13] turn out when `CC(=O)N[C@@H](Cc1ccc(-c2ccccc2)cc1)C(=O)N[C@@H](CCCNC(=N)N)C(=O)N[C@H](Cc1ccc(I)cc1)C(=O)N[C@@H](Cc1ccc(-c2ccccc2)cc1)C(N)=O` (Ac-[Bip]R[dPhe(4-I)][Bip]-NH2) was run?
**A.** The Activity was < 20%.

**Q.** What about the inhibition [5] of the same compound?
**A.** The inhibition was “inactive”.

**Q.** And the inhibition [6]?
**A.** Its inhibition is “inactive”.

**Q.** And the Activity [14]?
**A.** The Activity was < 20%.

**Q.** And the Activity [15]?
**A.** Its Activity is < 20%.
